Assay results taken from ChEMBL document CHEMBL1155292, “Synthesis, analgesic and anti-inflammatory activities evaluation of some bi-, tri- and tetracyclic condensed pyrimidines” (Eur J Med Chem, 2009).

Columns and labels:
Mus musculus [1] = assay: Analgesic activity in albino mouse assessed as decrease in acetic acid-induced writhing at 10.24 mg/kg, po administered 1 hr prior to acetic acid challenge relative to control; type: functional
Summary of the method: (§1)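 Albino mice of either sex, 18–22 g, six per group. Test agents suspended in saline with a few drops of Tween 80 and given by oral stomach tube; controls handled identically without drug. After 1 h, 0.3 ml of 1% acetic acid ip. Writhing contractions counted for 30 min, starting 5 min after injection. % protection versus control mean; mean ± SEM; one-way ANOVA with post hoc test.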

Rattus norvegicus [2] = assay: Gastrointestinal toxicity in albino rat assessed as ulcerogenic index at 0.029 mmol/kg, po after 5 hrs; type: organism-based; conditions: in vivo
Summary of the method: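 Adult albino rats of either sex (120–150 g), 6 per group, got the test compounds orally by stomach tube as a suspension in saline with a few drops of tween 80. They were the same rats used in the carrageenan paw-edema test. Stomachs were then opened along the great curvature and examined for lesions or bleeding. Ulceration was recorded as the number of rats with ulcers out of 6.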

Rattus norvegicus [3] = assay: Antiinflammatory activity in albino rat assessed as inhibition of carrageenan-induced paw edema at 0.029 mmol/kg, po after 4 hrs relative to control; type: functional
Summary of the method: (§2)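 Adult albino rats of either sex, 120–150 g, six per group. Compounds at 0.029 mmol/kg suspended in saline with a few drops of Tween 80 and given by oral stomach tube. After 1 h, 0.1 ml of freshly prepared 1% carrageenan in saline injected subplantar into the right hind paw. Paw thickness measured at 1–4 h; % edema inhibition versus control; mean ± SEM; ANOVA.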

Rattus norvegicus [4] = assay: Antiinflammatory activity in albino rat assessed as inhibition of carrageenan-induced paw edema at 0.029 mmol/kg, po after 1 hr relative to control; type: functional; summary of the method: as §2
Rattus norvegicus [5] = assay: Antiinflammatory activity in albino rat assessed as inhibition of carrageenan-induced paw edema at 0.029 mmol/kg, po after 4 hrs relative to indomethacin; type: functional
Summary of the method: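 Rat carrageenan paw edema: oral 0.029 mmol/kg in saline/Tween 80, 1 h before subplantar 0.1 ml 1% carrageenan into the right hind paw; six rats per group. Potency is % inhibition of the test compound divided by % inhibition of indomethacin at 4 h.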

Rattus norvegicus [6] = assay: Antiinflammatory activity in albino rat assessed as inhibition of carrageenan-induced paw edema at 0.029 mmol/kg, po after 3 hrs relative to control; type: functional; summary of the method: as §2
Rattus norvegicus [7] = assay: Antiinflammatory activity in albino rat assessed as inhibition of carrageenan-induced paw edema at 0.029 mmol/kg, po after 2 hrs relative to control; type: functional; summary of the method: as §2
Mus musculus [8] = assay: Analgesic activity in albino mouse assessed as decrease in acetic acid-induced writhing at 11.75 mg/kg, po administered 1 hr prior to acetic acid challenge relative to control; type: functional; summary of the method: as §1
Mus musculus [9] = assay: Analgesic activity in albino mouse assessed as decrease in acetic acid-induced writhing at 8.12 mg/kg, po administered 1 hr prior to acetic acid challenge relative to control; type: functional; summary of the method: as §1
Rattus norvegicus [10] = assay: Antiinflammatory activity in po dosed albino rat assessed as inhibition of carrageenan-induced paw edema; type: functional, organism-based
Summary of the method: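 Adult albino rats of either sex, 120–150 g, groups of 6. Compound suspended in saline with a few drops of tween 80, given by oral stomach tube 1 h before subplantar injection of freshly prepared 1% carrageenan (0.1 ml) in saline into right hind paw. Paw thickness read at 1–4 h; % edema inhibition versus carrageenan control; mean ± SEM, one-way ANOVA with post hoc test.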

Rattus norvegicus [11] = assay: Antiinflammatory activity in albino rat assessed as inhibition of carrageenan-induced paw edema at 25 mg/kg, po; type: functional
Summary of the method: (§3)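 Rat carrageenan paw edema with oral dosing at 10, 15, 20 and 25 mg/kg, suspended in saline with Tween 80, 1 h before subplantar 0.1 ml 1% carrageenan into the right hind paw. % edema inhibition versus control at each dose; IC50 (mg/kg) derived from these four doses.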

Rattus norvegicus [12] = assay: Antiinflammatory activity in albino rat assessed as inhibition of carrageenan-induced paw edema at 20 mg/kg, po; type: functional; summary of the method: as §3
Rattus norvegicus [13] = assay: Antiinflammatory activity in albino rat assessed as inhibition of carrageenan-induced paw edema at 15 mg/kg, po; type: functional; summary of the method: as §3
Mus musculus [14] = assay: Analgesic activity in albino mouse assessed as decrease in acetic acid-induced writhing at 7.69 mg/kg, po administered 1 hr prior to acetic acid challenge relative to control; type: functional; summary of the method: as §1
Rattus norvegicus [15] = assay: Antiinflammatory activity in albino rat assessed as inhibition of carrageenan-induced paw edema at 10 mg/kg, po; type: functional; summary of the method: as §3
Mus musculus [16] = assay: Analgesic activity in albino mouse assessed as decrease in acetic acid-induced writhing at 8.04 mg/kg, po administered 1 hr prior to acetic acid challenge relative to control; type: functional; summary of the method: as §1
Mus musculus [17] = assay: Analgesic activity in albino mouse assessed as decrease in acetic acid-induced writhing at 8.36 mg/kg, po administered 1 hr prior to acetic acid challenge relative to control; type: functional; summary of the method: as §1
Mus musculus [18] = assay: Analgesic activity in albino mouse assessed as decrease in acetic acid-induced writhing at 8.47 mg/kg, po administered 1 hr prior to acetic acid challenge relative to control; type: functional; summary of the method: as §1
Mus musculus [19] = assay: Analgesic activity in albino mouse assessed as decrease in acetic acid-induced writhing at 8.33 mg/kg, po administered 1 hr prior to acetic acid challenge relative to control; type: functional; summary of the method: as §1

Row | SMILES | inhibition in vivo at 10.24 mg/kg (Mus musculus [1]) [%] | UI (Rattus norvegicus [2]) | inhibition in vivo at 29 µmol/kg (Rattus norvegicus [3]) [%] | inhibition in vivo at 29 µmol/kg (Rattus norvegicus [4]) [%] | relative potency at 29 µmol/kg (Rattus norvegicus [5]) | inhibition in vivo at 29 µmol/kg (Rattus norvegicus [6]) [%] | inhibition in vivo at 29 µmol/kg (Rattus norvegicus [7]) [%] | inhibition in vivo at 11.75 mg/kg (Mus musculus [8]) [%] | inhibition in vivo at 8.12 mg/kg (Mus musculus [9]) [%] | IC50 (Rattus norvegicus [10]) [mg/kg] | inhibition in vivo at 25 mg/kg (Rattus norvegicus [11]) [%] | inhibition in vivo at 20 mg/kg (Rattus norvegicus [12]) [%] | inhibition in vivo at 15 mg/kg (Rattus norvegicus [13]) [%] | inhibition in vivo at 7.69 mg/kg (Mus musculus [14]) [%] | inhibition in vivo at 10 mg/kg (Rattus norvegicus [15]) [%] | inhibition in vivo at 8.04 mg/kg (Mus musculus [16]) [%] | inhibition in vivo at 8.36 mg/kg (Mus musculus [17]) [%] | inhibition in vivo at 8.47 mg/kg (Mus musculus [18]) [%] | inhibition in vivo at 8.33 mg/kg (Mus musculus [19]) [%]
1 | N#Cc1ccc(/N=c2\c(C#N)c3n(c(=O)n2-c2ccccc2)CCC3)cc1 | 82.9 | Non-toxic | 23.6 | 16.9 | 0.86 | 28.1 | 28.1 |  |  |  |  |  |  |  |  |  |  |  | 
2 | O=C1NC(c2ccccc2[N+](=O)[O-])NC2=C1C1CCCN1C(=O)N2c1ccccc1 (centres undefined) |  |  | 3.73 | 12.3 | 0.13 | 8.65 | 14.1 | 86.8 |  |  |  |  |  |  |  |  |  |  | 
3 | CC/N=c1/c(C#N)c2n(c(=O)n1-c1ccccc1)CCC2 |  | Non-toxic | 30.4 | 7.82 | 1.11 | 24.5 | 23.1 |  | 74.4 |  |  |  |  |  |  |  |  |  | 
4 | C/N=c1/c(C#N)c2n(c(=O)n1-c1ccccc1)CCC2 |  | Non-toxic | 34.8 | 19.1 | 1.27 | 30.2 | 26.5 |  |  | 17.77 | 62.7 | 50.8 | 43 | 74 | 36 |  |  |  | 
5 | CCN1C(=S)N2CCCC2c2c1ncn(CC)c2=N (centres undefined) |  |  | 9.91 | 11.6 | 0.36 | 10.8 | 11.6 |  |  |  |  |  |  |  |  | 75.9 |  |  | 
6 | CCO/C=N/C1=C(C#N)C2CCCN2C(=S)N1CC (centres undefined) |  | Non-toxic | 20.5 | 12.3 | 0.75 | 20.9 | 19 |  | 88.1 |  |  |  |  |  |  |  |  |  | 
7 | N/N=C(/N)C1=C(N)N(c2ccccc2)C(=O)N2CCCC12 (centres undefined) |  |  | 23 | 8.97 | 0.84 | 25.9 | 27.3 |  |  |  |  |  |  |  |  |  | 79 |  | 
8 | C=CC/N=c1/c(C#N)c2n(c(=O)n1-c1ccccc1)CCC2 |  | Non-toxic | 14.3 | 2.23 | 0.52 | 23.1 | 19 |  |  |  |  |  |  |  |  |  |  | 81.1 | 
9 | NC1=C(/C(N)=N\O)C2CCCN2C(=O)N1c1ccccc1 (centres undefined) |  |  | 27.3 | 4.45 | 1 | 21.6 | 14.9 |  |  |  |  |  |  |  |  |  |  |  | 85.9
